Cav3 T inh – inhibitors of human Cav3.2 T-type calcium channel. O95180. Cav3.2-expressing cells, Fluo-4 calcium fluorescence FDSS; hits give low values. B-score at 10 µM. hit rate 4% among 100,000. AID 449739;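 active = single-dose well whose peak fluorescence ratio is a statistical outlier from its plate by either plate-standardised score or position-corrected B-score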
Measles CPE – protection of cells from measles virus. Measles virus-infected cells, CPE protection, absorbance. protection (pct of control), % at 4 µM. hit rate 1.5% among 140,000. AID 841; in the data active = protection mostly above about 24%, no sharp cut-off; inactive = mostly below about 26%
PTK2B oligo ant – antagonists of human Pyk2 oligomerization. Q293 cells, Pyk2 FERM NanoBiT luminescence; hits give low values. z-score (the deposit names both 25 µM and 10 µM). Q14289. hit rate 0.83% among 99,000. AID 1347419;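 active = Z-score of -3 or lower, scaled per plate to the spread of control and sample wells; inactive = z-score above -3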;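 note: negative z-score means lost luminescence so less FERM oligomerization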
Rev-RRE block – disrupts HIV-1 Rev binding to RRE RNA; P05866; Rev peptide-RRE RNA binding, FRET; inhibition, % at 8 µM; hit rate 0.79% among 97,000; AID 704;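 active = inhibition above the screen-wide mean plus 3 SD, cut at about 35% in these data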
Target sequence (P05866 whole entry, looked up): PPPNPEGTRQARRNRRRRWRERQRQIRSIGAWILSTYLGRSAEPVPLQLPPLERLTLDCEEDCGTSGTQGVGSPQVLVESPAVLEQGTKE
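Probe or stimulus: fluorescein-Rev peptide as binding partner; assay system: Cy5-tagged RRE RNA duplex with fluorescein-tagged Rev peptide; timing: 5 min compound–RNA preincubation, then 15 min with peptide, 25 °C; medium: HEPES pH 7.5 buffer with KCl, MgCl2, NaCl and EDTA; signal: fluorescein-to-Cy5 FRET, 480 nm excitation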
Phagocyt inh – inhibitors of macrophage phagocytosis; inhibition, % at 5 µM; hit rate 0.07% among 110,000; J774A.1 macrophage IgG-bead phagocytosis, imaging; AID 1029;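 active = inhibition above the mean of the plate negative controls plus 5 SD, cut at about 13% in these data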;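 note: phagocytic index as fraction of beads internalized from green versus red external bead signal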
hDAT+cocaine – human DAT dopamine uptake with cocaine, either direction; Q01959; LLC-PK1 hDAT cells, [14C]-dopamine uptake with cocaine IC80; actives deviate in either direction; hit rate 1.3% among 110,000; B-score at 10 µM;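 active = Z score or B-score, a plate-position-corrected score, falls beyond the plate's 99.7% confidence bounds, in either direction; inactive = both scores lie inside the 99.7% bounds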
Target sequence (Q01959 whole entry, looked up): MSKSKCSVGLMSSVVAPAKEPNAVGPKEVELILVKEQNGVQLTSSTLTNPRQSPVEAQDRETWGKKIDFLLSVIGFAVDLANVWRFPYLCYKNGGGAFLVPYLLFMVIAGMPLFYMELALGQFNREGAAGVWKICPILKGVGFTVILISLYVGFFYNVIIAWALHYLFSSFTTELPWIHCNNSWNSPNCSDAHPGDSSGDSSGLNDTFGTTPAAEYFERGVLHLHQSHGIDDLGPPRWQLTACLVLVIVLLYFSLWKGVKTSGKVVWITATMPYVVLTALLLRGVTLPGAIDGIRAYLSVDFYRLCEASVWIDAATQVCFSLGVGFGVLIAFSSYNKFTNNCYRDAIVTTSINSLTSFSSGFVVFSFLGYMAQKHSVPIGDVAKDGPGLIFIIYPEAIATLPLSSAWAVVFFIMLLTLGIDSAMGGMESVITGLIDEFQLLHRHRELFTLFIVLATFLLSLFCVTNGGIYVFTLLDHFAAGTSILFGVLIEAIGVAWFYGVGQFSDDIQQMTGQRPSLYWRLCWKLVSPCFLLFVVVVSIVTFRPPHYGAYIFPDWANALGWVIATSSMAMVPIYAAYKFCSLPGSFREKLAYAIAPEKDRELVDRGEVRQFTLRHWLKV
Each line names hits and unclear results; the compound was inactive in the other large screens; [ ] = dose if it differs, or a comment. Most compounds without a hit are left out; they make up all but 5.9% or so of the library.

Cc1cc(/C=N/NC(=O)c2cccc([N+](=O)[O-])c2)c(C)n1-c1ccc(Cl)cc1Cl	Cav3 T inh -6.4
COc1ccc(C(=O)Nc2ccccc2NC(=O)c2ccco2)cc1OC	hDAT+cocaine 2.8 (no result: Rev-RRE block)
CNC(=O)COC(=O)c1cc(NC(=O)c2ccco2)c(OC)c(OC)c1	none
COC(=O)c1c(NC(=O)CSc2nnc(-c3ccco3)n2Cc2ccccc2)sc(C)c1C	Cav3 T inh -4.5
Cc1nonc1C(=O)N/N=C/c1cccc(O)c1	none (no result: Cav3 T inh, PTK2B oligo ant, Rev-RRE block, hDAT+cocaine)
S=C(Nc1ccc2nsnc2c1)NC1CCCCC1	Measles CPE 30 (no result: Cav3 T inh, PTK2B oligo ant, Rev-RRE block, hDAT+cocaine)
Cc1ccc(N2C(=O)[C@@H]3[C@H](C2=O)C2c4ccccc4C=CN2[C@@H]3C(=O)c2ccco2)cc1 (some centres not stated)	none
O=c1[nH]c2cc3c(cc2cc1C(c1nnnn1C1CCCCC1)N1CCSCC1)OCCO3 (configuration not stated)	Rev-RRE block 51 (no result: Cav3 T inh, Phagocyt inh, hDAT+cocaine)
O=C(Cc1ccc(NS(=O)(=O)c2ccc(F)cc2)cc1)NCc1ccccc1	Cav3 T inh -5.19
Cc1cc(C(=O)CN(Cc2ccc(F)cc2)S(=O)(=O)c2ccc3c(c2)OCCO3)c(C)n1C	Cav3 T inh -2.9
CC(=O)Nc1ccc(Nc2cc(C)nc3c(-c4ccccc4)c(C)nn23)cc1	Measles CPE 93 (no result: Cav3 T inh, PTK2B oligo ant, Rev-RRE block, Phagocyt inh, hDAT+cocaine)
NS(=O)(=O)c1cccc(NC(=O)CN2CCN(Cc3ccc4c(c3)OCO4)CC2)c1	none (no result: Cav3 T inh, PTK2B oligo ant, Rev-RRE block, hDAT+cocaine)
Cc1cccc(NC(=O)C(=O)NCCCc2ccccc2)c1	none (no result: Cav3 T inh, PTK2B oligo ant, Rev-RRE block, hDAT+cocaine)
COc1cc(C2C(C(N)=O)=C(C)Nc3nc(CCCO)nn32)cc(OC)c1OC (configuration not stated)	none (no result: PTK2B oligo ant, Rev-RRE block)
CC(C)(C)n1nc2c(c1NC(=O)c1ccc(S(=O)(=O)N3CCCCC3)cc1)CS(=O)C2 (configuration not stated)	Measles CPE 44 (no result: Phagocyt inh)
COc1ccc(C(CC(=O)N2CCCC(C)C2)c2c(OC)cc(OC)c3ccc(=O)oc23)cc1 (configuration not stated)	none (no result: Measles CPE, PTK2B oligo ant, Rev-RRE block, Phagocyt inh)
Cc1ccccc1CSCCNC(=O)CCSc1ccccc1	Cav3 T inh -6.1
Cc1ccccc1-n1c(SCC(=O)Nc2ccccc2)nc2nc3c(cc2c1=O)CCCC3	none (no result: Cav3 T inh, PTK2B oligo ant, Rev-RRE block, hDAT+cocaine)
C[C@@H]1CCC[C@@]2(O[C@H](CCO)C[C@H](O)[C@H]2O)O1	none (no result: Measles CPE, PTK2B oligo ant, Rev-RRE block, Phagocyt inh)
C#CCOCCOCCOCCNc1nc(N2CCOCC2)nc(N2CCN(C(=O)[C@H](CCC(=O)O)n3cc(C(N)[C@H](C)CC)nn3)CC2)n1 (some centres not stated)	none (no result: Measles CPE, PTK2B oligo ant, Rev-RRE block, Phagocyt inh)
CC(C)P(=O)(c1cccc(C(=O)O)c1)C(C)C	none (no result: Cav3 T inh, PTK2B oligo ant, Rev-RRE block, hDAT+cocaine)
CCCn1nnc(NC(=O)COc2cc(C)ccc2C(C)C)n1	hDAT+cocaine -8.9
CCCC1=NN2C(=N)/C(=C\c3ccc(SCc4ccco4)o3)C(=O)N=C2S1	Rev-RRE block 36 (no result: Phagocyt inh)
Cc1csc(NC(C)c2nc3cc(Cl)c(N4CCCCC4)cc3n2CCOCCO)n1 (configuration not stated)	none (no result: Measles CPE, PTK2B oligo ant, Rev-RRE block, Phagocyt inh)
COc1ccc(CNc2nc3c(c(=O)n(Cc4ccc(Cl)cc4)c(=O)n3C)n2C)cc1	Cav3 T inh -7.45
Cc1c(C(=O)N2CCC(C)CC2)sc2ncnc(N(C)c3ccccc3)c12	none (no result: Phagocyt inh)
O=c1c(-c2ccc3c(c2)OCCO3)coc2cc(O)cc(O)c12	PTK2B oligo ant -3.7
O=C(CN1CCC(C(=O)c2ccc(Cl)cc2)CC1)Nc1ccc2c(c1)OCCO2	none (no result: Measles CPE, Phagocyt inh)
COc1ccc(CNC(N)=O)cc1OC	none
CC(=O)c1c(C)n(C)c2ccc(O)cc12	Measles CPE 39
Cc1ccc(C2CC(=O)N3CN(c4ccc(Br)cc4)CSC3=C2C#N)o1 (configuration not stated)	Rev-RRE block 45
Cc1ccc(OCCn2cc(/C=C(\C#N)C(=O)NCC3CCCO3)c3ccccc32)cc1 (configuration not stated)	none (no result: Cav3 T inh, PTK2B oligo ant, Rev-RRE block, hDAT+cocaine)
O=C(Nc1ccc2c(c1)OCO2)c1ccncc1	Measles CPE 26
FC(F)(F)c1nc(-c2cccs2)ncc1-c1nnnn1-c1ccc(Cl)cc1	PTK2B oligo ant -3.06 (no result: Phagocyt inh)
Cc1ccc(-c2c(C#N)c(N)n3c(nc4ccccc43)c2C#N)cc1	PTK2B oligo ant -4
O=S(=O)(NC1=NCCC1)c1cccc(NC(=S)NCCc2ccccc2)c1	none (no result: Cav3 T inh, PTK2B oligo ant, Rev-RRE block, hDAT+cocaine)
COc1ccc(C)cc1-n1nnnc1SCc1cc(=O)n2cc(C)ccc2n1	none (no result: Rev-RRE block)
O=C(CCCCn1c(=O)[nH]c2ccccc2c1=O)N1CCN(c2cccc(C(F)(F)F)c2)CC1	Cav3 T inh -9.43
CC(=O)C1=C(O)C(=O)N(CCc2c[nH]c3ccccc23)C1c1cccc(O)c1 (configuration not stated)	Measles CPE 25 (no result: Phagocyt inh)
CCNc1nc2c(c(=O)n(Cc3ccccc3)c(=O)n2C)n1Cc1ccccc1	PTK2B oligo ant -3.48, hDAT+cocaine 2.98
Fc1ccc(C2=CC(c3ccc(Br)o3)n3ncnc3N2)cc1 (configuration not stated)	none (no result: Cav3 T inh, PTK2B oligo ant, Rev-RRE block, hDAT+cocaine)
c1ccc(-c2oc3ncnc(NCCCn4ccnc4)c3c2-c2ccccc2)cc1	hDAT+cocaine 2.72
Cc1nn(Cc2ccc(Cl)c(Cl)c2)c(C)c1NC(=O)c1cc(CC(C)C)on1	Cav3 T inh -8.6 (no result: PTK2B oligo ant, Rev-RRE block)
COc1cc(NC(=O)CN2CCC(Cc3ccccc3)CC2)c(C)cc1[N+](=O)[O-]	Measles CPE 70 (no result: Cav3 T inh, PTK2B oligo ant, Rev-RRE block, hDAT+cocaine)
CCCCOc1ccc(CSCCNC(=S)Nc2ccccc2)cc1	none (no result: Cav3 T inh, PTK2B oligo ant, Rev-RRE block, hDAT+cocaine)
CC(C)(Oc1ccc(Cl)cc1)C(=O)OCC(=O)Nc1ncc(Cl)cc1Cl	Cav3 T inh -6.9 (no result: Phagocyt inh)
Cc1cccc(C)c1NC(=O)c1sc(Cl)nc1C	none (no result: Cav3 T inh, PTK2B oligo ant, Rev-RRE block, hDAT+cocaine)
O=C(NCc1ccc2c(c1)OCO2)C12CN(Cc3ccccc3)CC1C(c1cccc([N+](=O)[O-])c1)=NO2 (configuration not stated)	none (no result: PTK2B oligo ant)
CC(=O)OC1COC(OC2C(O)C(C)OC(OC3C(OC4CCC5(C)C(CCC6(C)C5CC=C5C7CC(C)(C)CCC7(C(=O)O)CCC56C)C4(C)CO)OCC(O)C3O)C2O)C(O)C1OC(C)=O (configuration not stated)	Cav3 T inh -5, hDAT+cocaine -10 (no result: Measles CPE, PTK2B oligo ant, Rev-RRE block, Phagocyt inh)
COC(=O)c1sccc1NC(=O)C12CC3CC(CC(C3)C1)C2	none (no result: Measles CPE, Phagocyt inh)
COC(=O)c1cc2sccc2n1CC(=O)Nc1cccc(SC)c1	PTK2B oligo ant -3.6 (no result: Rev-RRE block)
CC(C)[C@H](NC(=O)OC(C)(C)C)c1nnc(SCC(=O)Nc2ccc(Br)cc2)o1	Cav3 T inh -6.72 (no result: Measles CPE)
COc1ccc2nc(SCC(=O)N3CCCCCC3)c(C#N)cc2c1	none
Cc1cc(NC(=O)Cn2nnc3sc4c(c3c2=O)CCC(C(C)(C)C)C4)no1 (configuration not stated)	Cav3 T inh -7.33
Cc1cc(C)n(CC(=O)N2c3ccccc3Sc3ccc(C(F)(F)F)cc32)n1	none (no result: Cav3 T inh, PTK2B oligo ant, Rev-RRE block, hDAT+cocaine)
